“Also recorded” adds a separate entry of the source. Where two headings read alike, the source gives them in different places. Where a SMILES comes first, the peptide text is derived from it. Bridges are numbered along the chain shown (N, C = ends). [ ]: non-standard residue; d: D form. Tyr(SO2F) = N[C@@H](Cc1ccc(OS(=O)(=O)F)cc1)C(=O)O; S5 = C=CCCC[C@](C)(N)C(=O)O
Assays:
hMcl-1(172–323) [1] = biological target: T1, hMcl-1(172–323) (Homo sapiens, UniProt Q07820); experiment: LC-MS analysis of covalent complex; assay type: binding; details: 10 μM protein, 100 μM compound, 7 h, room temperature
[2] = biological target: His224Ala hMcl-1(172–323) (Homo sapiens, UniProt Q07820, H224A); experiment: LC-MS analysis of covalent complex, His224Ala mutant; assay type: binding; details: 10 μM protein, 100 μM compound, 7 h
hMcl-1(172–323) [3] = biological target: T1, hMcl-1(172–323); experiment: SDS gel electrophoresis, covalent adduct formation; assay type: binding; details: 10 μM protein, 100 μM compound
In short: (§1)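 Wild-type, His224Ala, His252Ala or Lys234Ala hMcl-1(172–323) (10 μM) was incubated with or without 100 μM test agent in 50 mM phosphate pH 7.5, 150 mM NaCl, 1% DMSO. Samples ran on 12% Bis-Tris SDS-PAGE with MOPS running buffer and protein stain. Mutants were sampled at 7 h. Wild type was also sampled over a time course, and complex formation was estimated qualitatively from the gel.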

hMcl-1 = hMcl-1 (Homo sapiens, UniProt Q07820); experiment: Kinetic measurements with the DELFIA assay; assay type: binding
In short: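 In the DELFIA format, wells with 16 nM Mcl-1 and 1:2000 Eu–N1 anti-6×His antibody were incubated 2 h, then with test compound for 0, 2, 5, 10, 20 and 40 min. Wells were washed three times and given enhancement solution for 10 min, then Eu fluorescence was read (excitation 340, emission 615). kobs came from the slope of % inhibition versus time, plotted against concentration and fitted hyperbolically to give KI and kinact.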

[4] = Chemical stability in aqueous buffer by 1D 1H and 19F NMR; assay type: physicochemical; details: 100 μM in 50 mM phosphate pH 7.5, 150 mM NaCl; up to 48 h
In short: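 Test compound at 100 μM in 50 mM phosphate pH 7.5, 150 mM NaCl. 1D 1H spectra were collected at set time points, and 19F 1D spectra were recorded in the same buffer at various time points on a 600 MHz instrument. Stability was judged from changes in the spectra over time.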

[5] = Plasma stability by 1D 1H NMR; assay type: in vitro ADME; details: human plasma in PBS
[6] = biological target: T2, 6×His-tagged hMcl-1(172–323) (Homo sapiens, UniProt Q07820); experiment: DELFIA displacement assay; assay type: binding
In short: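 6×His-tagged hMcl-1(172–323) (16 nM) in a heterogeneous DELFIA format. The test agent displaces a biotinylated BIM BH3 reference peptide. Test agent was preincubated with protein for a fixed time (2 h for the peptide series) before dose–response measurement. IC50 was taken from the dose–response curves, and the ratio line is the ratio of these IC50 values.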

6×His-hBfl-1(1–149) = experiment: DELFIA displacement assay against hBfl-1; assay type: binding, human; details: same experimental conditions as the hMcl-1 DELFIA assay
[7] = biological target: T2, 6×His-tagged hMcl-1(172–323); details: against hMcl-1; previously identified minimal binding peptide; cited from earlier work
[8] = biological target: hMcl-1(172–323) His252Ala (Homo sapiens, UniProt Q07820, H252A); experiment: SDS gel electrophoresis, His252Ala mutant; assay type: binding; details: 100 μM compound, 7 h
In short: as §1

[9] = biological target: hMcl-1(172–323) His224Ala (Homo sapiens, UniProt Q07820, H224A); experiment: SDS gel electrophoresis, His224Ala mutant; assay type: binding; details: 100 μM compound, 7 h
In short: as §1

[10] = biological target: hMcl-1(172–323) Lys234Ala (Homo sapiens, UniProt Q07820, K234A); experiment: SDS gel electrophoresis, Lys234Ala mutant; assay type: binding; details: 100 μM compound, 7 h
In short: as §1

T2 sequence (Q07820 172-323): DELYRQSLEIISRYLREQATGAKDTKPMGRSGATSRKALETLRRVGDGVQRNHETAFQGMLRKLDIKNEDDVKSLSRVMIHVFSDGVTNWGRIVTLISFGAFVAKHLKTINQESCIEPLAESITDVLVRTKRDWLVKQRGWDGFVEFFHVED
T1 sequence (Q07820 172-323): as above
Sequence of His224Ala hMcl-1(172–323) (Q07820 172-323 H224A): as the sequence (Q07820 172-323) above, with H53A counted along it
Sequence of hMcl-1 (Q07820 172-323): as the sequence (Q07820 172-323) above
Sequence of hMcl-1(172–323) His224Ala (Q07820 172-323 H224A): as the sequence (Q07820 172-323) above, with H53A counted along it
Sequence of hMcl-1(172–323) His252Ala (Q07820 172-323 H252A): as the sequence (Q07820 172-323) above, with H81A counted along it
Sequence of hMcl-1(172–323) Lys234Ala (Q07820 172-323 K234A): as the sequence (Q07820 172-323) above, with K63A counted along it

Compound	covalent adduct by mass spectrometry (hMcl-1(172–323) [1])	covalent adduct by mass spectrometry [2]	time to approximately 50% complex formation (hMcl-1(172–323) [3]; qualitative from gel) [h]	time to complete (or nearly complete) adduct formation (hMcl-1(172–323) [3]; qualitative from gel) [h]	kinact/KI (hMcl-1) [M⁻¹ s⁻¹]	chemical stability in aqueous buffer [4]	plasma stability ([5]; 8 h)	remaining after incubation in plasma ([5]; 24 h) [%]	IC50 [6] [nM]	times less active against hBfl-1(1–149) than hMcl-1 (6×His-hBfl-1(1–149)) [times]	IC50 [7] [nM]	band shift (stable adduct) [8]	band shift (stable adduct) (hMcl-1(172–323) [3]; 7 h incubation)	band shift (stable adduct) [9]	band shift (stable adduct) [10]
CC[C@H](C)[C@H](NC(C)=O)C(=O)N[C@@H](C)C(=O)N[C@@]1(C)CCC/C=C\CCC[C@@](C)(C(=O)N[C@H](C(=O)NCC(=O)N[C@@H](CC(=O)O)C(=O)N[C@@H](CCCNC(=N)N)C(=O)N[C@@H](Cc2ccc(OS(=O)(=O)F)cc2)C(N)=O)[C@@H](C)CC)NC(=O)[C@H](CCCNC(=N)N)NC(=O)[C@H](CC(C)C)NC(=O)[C@H](CCC(N)=O)NC1=O [compound 9] (Ac-IA[S5]QLR[S5]IGDR[Tyr(SO2F)]-NH2; staple (Z) 3-7)	corresponding to the anticipated mass of the covalent adduct	could not form a covalent adduct	~1	≤ 4	67000 ± 3e+07	No significant spectral changes were observed; also recorded: did not observe any degradation	remains mostly intact	~40	5.8 ± 0.9	~160					
IAEQLRRIGDRF											250				
CC[C@H](C)[C@H](NC(C)=O)C(=O)N[C@@H](C)C(=O)N[C@@H](CCC(=O)O)C(=O)N[C@@H](CCC(N)=O)C(=O)N[C@@H](CC(C)C)C(=O)N[C@@H](CCCNC(=N)N)C(=O)N[C@@H](CCCNC(=N)N)C(=O)N[C@H](C(=O)NCC(=O)N[C@@H](CC(=O)O)C(=O)N[C@@H](CCCNC(=N)N)C(=O)N[C@@H](Cc1ccc(OS(=O)(=O)F)cc1)C(N)=O)[C@@H](C)CC [compound 6] (Ac-IAEQLRRIGDR[Tyr(SO2F)]-NH2)	forms a stable 1:1 complex	no MW increase was observed							8.1			band shifts	band shift	not with the His224Ala mutant	band shifts

— PMC11613628 (Journal of Medicinal Chemistry, 2024)
